Tests used:
CYP2C9 = CYP2C9 (Homo sapiens, UniProt P11712); assay: Inhibition of recombinant human CYP2C9 expressed in baker's yeast-derived microsomes (Sacchrosomes) at 10 uM using 3-cyano-7-ethoxycoumarin substrate by EROD assay relative to control; format: ADME; details: probe 3-cyano-7-ethoxycoumarin
Summary of the method: (§1)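 Yeast microsomes carrying recombinant CYP (Sacchrosomes). […] Substrates per isoform are 7-ethoxyresorufin, 3-cyano-7-ethoxycoumarin, EOMCC or dibenzylfluorescein, read as endpoint fluorescence. Background from compound-only wells without enzyme is subtracted. Independent triplicate runs; α-naphthoflavone positive control.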

CYP3A4 = CYP3A4 (Homo sapiens, UniProt P08684); assay: Inhibition of recombinant human CYP3A4 expressed in baker's yeast-derived microsomes (Sacchrosomes) at 10 uM using dibenzylfluorescein substrate by EROD assay relative to control; format: ADME; details: probe dibenzylfluorescein; summary of the method: as §1
CYP1B1 = biological target: T1, CYP1B1 (Homo sapiens, UniProt Q16678); assay: Inhibition of recombinant human CYP1B1 expressed in baker's yeast-derived microsomes (Sacchrosomes) at 10 uM using 7-ethoxyresorufin substrate by EROD assay relative to control; format: ADME; details: probe 7-ethoxyresorufin; summary of the method: as §1
T1 sequence (Q16678 whole entry): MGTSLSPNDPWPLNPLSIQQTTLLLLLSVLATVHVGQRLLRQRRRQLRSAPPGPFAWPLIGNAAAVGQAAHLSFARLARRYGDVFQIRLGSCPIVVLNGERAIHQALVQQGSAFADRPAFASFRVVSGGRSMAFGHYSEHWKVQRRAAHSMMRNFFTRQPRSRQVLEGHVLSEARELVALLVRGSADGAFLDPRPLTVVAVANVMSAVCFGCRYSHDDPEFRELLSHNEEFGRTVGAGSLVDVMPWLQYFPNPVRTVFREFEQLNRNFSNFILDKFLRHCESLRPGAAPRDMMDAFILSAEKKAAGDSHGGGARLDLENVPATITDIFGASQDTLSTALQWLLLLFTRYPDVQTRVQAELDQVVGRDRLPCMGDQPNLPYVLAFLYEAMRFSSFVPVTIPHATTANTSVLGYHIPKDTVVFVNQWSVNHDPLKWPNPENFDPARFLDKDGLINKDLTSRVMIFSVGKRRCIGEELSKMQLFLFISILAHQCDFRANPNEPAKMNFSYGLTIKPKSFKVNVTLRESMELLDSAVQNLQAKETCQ

Cytochrome P450 1A2 = biological target: T2, Cytochrome P450 1A2 (Homo sapiens, UniProt P05177); assay: Inhibition of human recombinant CYP1A2 expressed in HEK293 cells using 3-cyano-7-ethoxycoumarin substrate preincubated for 30 mins followed by substrate addition and measured after 60 mins by fluorescence assay relative to control; format: ADME, cell-based
T2 sequence (P05177 whole entry): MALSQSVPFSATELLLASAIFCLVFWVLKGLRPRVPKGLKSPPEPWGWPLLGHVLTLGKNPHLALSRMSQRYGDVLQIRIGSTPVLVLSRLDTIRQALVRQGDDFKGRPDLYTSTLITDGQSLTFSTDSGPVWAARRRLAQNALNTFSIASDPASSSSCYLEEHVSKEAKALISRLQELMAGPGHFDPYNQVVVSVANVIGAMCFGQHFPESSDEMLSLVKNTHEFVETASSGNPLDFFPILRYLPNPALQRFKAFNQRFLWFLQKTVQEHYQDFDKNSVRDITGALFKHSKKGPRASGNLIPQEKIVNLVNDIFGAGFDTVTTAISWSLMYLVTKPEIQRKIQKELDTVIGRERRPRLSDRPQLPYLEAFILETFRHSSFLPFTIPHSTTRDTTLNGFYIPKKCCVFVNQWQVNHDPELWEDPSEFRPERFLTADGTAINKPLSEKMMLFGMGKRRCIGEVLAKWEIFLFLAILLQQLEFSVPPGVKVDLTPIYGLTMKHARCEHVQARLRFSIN
Summary of the method: (§2)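 HEK293 cells adapted to suspension and transiently transfected with pcDNA3.1 plasmids carrying the individual CYP; 100×10^3 cells per well in triplicate. […] Fluorogenic substrate is then added at 5 μM and fluorescence read for 60 min.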

CYP2C19 = CYP2C19 (Homo sapiens, UniProt P33261); assay: Inhibition of recombinant human CYP2C19 expressed in baker's yeast-derived microsomes (Sacchrosomes) at 10 uM using 3-cyano-7-ethoxycoumarin substrate by EROD assay relative to control; format: ADME; details: probe 3-cyano-7-ethoxycoumarin; summary of the method: as §1
CYP1A2 = biological target: T3, CYP1A2 (Homo sapiens, UniProt P05177); assay: Inhibition of recombinant human CYP1A2 expressed in baker's yeast-derived microsomes (Sacchrosomes) at 10 uM using 3-cyano-7-ethoxycoumarin substrate by EROD assay relative to control; format: ADME; details: probe 3-cyano-7-ethoxycoumarin
T3 sequence (P05177 whole entry): T2 sequence (P05177 whole entry)
Summary of the method: (§3)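 Yeast microsomes carrying recombinant CYP (Sacchrosomes). Substrates per isoform are 7-ethoxyresorufin, 3-cyano-7-ethoxycoumarin, EOMCC or dibenzylfluorescein, read as endpoint fluorescence. Background from compound-only wells without enzyme is subtracted. Independent triplicate runs; α-naphthoflavone positive control.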

Cytochrome P450 1A1 = biological target: T4, Cytochrome P450 1A1 (Homo sapiens, UniProt P04798); assay: Inhibition of human recombinant CYP1A1 expressed in HEK293 cells using 7-ethoxyresorufin substrate preincubated for 30 mins followed by substrate addition and measured after 60 mins by fluorescence assay relative to control; format: cell-based; summary of the method: as §2
T4 sequence (P04798 whole entry): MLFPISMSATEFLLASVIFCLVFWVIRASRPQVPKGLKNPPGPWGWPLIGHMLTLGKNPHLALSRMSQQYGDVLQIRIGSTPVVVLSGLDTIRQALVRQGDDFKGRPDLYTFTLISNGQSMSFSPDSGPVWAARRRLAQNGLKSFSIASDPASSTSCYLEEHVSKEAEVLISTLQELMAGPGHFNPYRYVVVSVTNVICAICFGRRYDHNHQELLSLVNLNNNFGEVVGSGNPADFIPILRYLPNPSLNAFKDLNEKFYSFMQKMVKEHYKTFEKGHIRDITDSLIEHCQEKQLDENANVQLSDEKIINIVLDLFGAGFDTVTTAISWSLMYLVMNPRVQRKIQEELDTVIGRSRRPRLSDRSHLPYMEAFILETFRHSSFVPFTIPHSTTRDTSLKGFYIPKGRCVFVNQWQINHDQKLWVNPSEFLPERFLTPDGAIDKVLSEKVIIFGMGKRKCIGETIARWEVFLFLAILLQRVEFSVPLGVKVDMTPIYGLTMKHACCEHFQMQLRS

Cytochrome P450 3A4 = Cytochrome P450 3A4 (Homo sapiens, UniProt P08684); assay: Inhibition of human recombinant CYP3A4 expressed in HEK293 cells using dibenzylfluorescein substrate substrate preincubated for 30 mins followed by substrate addition and measured after 60 mins by fluorescence assay relative to control; format: ADME, cell-based
Summary of the method: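 HEK293 cells adapted to suspension and transiently transfected with pcDNA3.1 plasmids carrying the individual CYP; 100×10^3 cells per well in triplicate. Fluorogenic substrate is then added at 5 μM and fluorescence read for 60 min.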

Cytochrome P450 1B1 = biological target: T5, Cytochrome P450 1B1 (Homo sapiens, UniProt Q16678); assay: Inhibition of human recombinant CYP1B1 expressed in HEK293 cells using 7-ethoxyresorufin substrate substrate preincubated for 30 mins followed by substrate addition and measured after 60 mins by fluorescence assay relative to control; format: ADME, cell-based; summary of the method: as §2
T5 sequence (Q16678 whole entry): T1 sequence (Q16678 whole entry)

Cytochrome P450 2C9 = Cytochrome P450 2C9 (Homo sapiens, UniProt P11712); assay: Inhibition of human recombinant CYP2C9 expressed in HEK293 cells using 3-cyano-7-ethoxycoumarin substrate substrate preincubated for 30 mins followed by substrate addition and measured after 60 mins by fluorescence assay relative to control; format: ADME, cell-based; summary of the method: as §2
Cytochrome P450 2D6 = Cytochrome P450 2D6 (Homo sapiens, UniProt P10635); assay: Inhibition of human recombinant CYP2D6 expressed in HEK293 cells using 7-ethoxy-methyloxy-3-cyanocoumarin substrate substrate preincubated for 30 mins followed by substrate addition and measured after 60 mins by fluorescence assay relative to control; format: ADME, cell-based; summary of the method: as §2
Cytochrome P450 2C19 = Cytochrome P450 2C19 (Homo sapiens, UniProt P33261); assay: Inhibition of human recombinant CYP2C19 expressed in HEK293 cells using 3-cyano-7-ethoxycoumarin substrate substrate preincubated for 30 mins followed by substrate addition and measured after 60 mins by fluorescence assay relative to control; format: ADME, cell-based; summary of the method: as §2
CYP2D6 = CYP2D6 (Homo sapiens, UniProt P10635); assay: Inhibition of recombinant human CYP2D6 expressed in baker's yeast-derived microsomes (Sacchrosomes) at 10 uM using 7-ethoxy-methyloxy-3-cyanocoumarin substrate by EROD assay relative to control; format: ADME; details: probe 7-ethoxy-methyloxy-3-cyanocoumarin; summary of the method: as §1
CYP1A1 [1] = biological target: T6, CYP1A1 (Homo sapiens, UniProt P04798); assay: Inhibition of recombinant human CYP1A1 expressed in baker's yeast-derived microsomes (Sacchrosomes) at 10 uM using 7-ethoxyresorufin substrate by EROD assay relative to control; details: probe 7-ethoxyresorufin; summary of the method: as §3
T6 sequence (P04798 whole entry): T4 sequence (P04798 whole entry)

CYP1A1 [2] = biological target: T6, CYP1A1; assay: Inhibition of human recombinant CYP1A1 expressed in HEK293 cells at 10 uM using 7-ethoxyresorufin substrate preincubated for 30 mins followed by substrate addition and measured after 60 mins by fluorescence assay relative to control; format: cell-based; details: HEK293 cells expressing human recombinant CYP1A1, probe 7-ethoxyresorufin; summary of the method: as §2

Sequence of CYP2D6 (P10635 whole entry): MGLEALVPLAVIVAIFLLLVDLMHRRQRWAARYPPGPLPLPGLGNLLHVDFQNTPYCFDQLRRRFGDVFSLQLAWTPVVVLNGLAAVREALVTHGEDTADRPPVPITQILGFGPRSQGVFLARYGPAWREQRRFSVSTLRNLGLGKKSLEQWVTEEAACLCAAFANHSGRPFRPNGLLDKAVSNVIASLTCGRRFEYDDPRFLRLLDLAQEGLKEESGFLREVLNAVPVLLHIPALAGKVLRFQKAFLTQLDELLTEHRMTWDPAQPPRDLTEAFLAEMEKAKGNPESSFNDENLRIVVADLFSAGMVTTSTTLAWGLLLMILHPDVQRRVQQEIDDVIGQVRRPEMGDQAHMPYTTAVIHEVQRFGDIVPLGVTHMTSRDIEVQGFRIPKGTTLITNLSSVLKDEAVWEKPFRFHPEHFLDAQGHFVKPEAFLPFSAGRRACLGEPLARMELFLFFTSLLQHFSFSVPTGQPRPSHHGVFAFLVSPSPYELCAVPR
Sequence of Cytochrome P450 2D6 (P10635 whole entry): as above
Sequence of Cytochrome P450 3A4 (P08684 whole entry): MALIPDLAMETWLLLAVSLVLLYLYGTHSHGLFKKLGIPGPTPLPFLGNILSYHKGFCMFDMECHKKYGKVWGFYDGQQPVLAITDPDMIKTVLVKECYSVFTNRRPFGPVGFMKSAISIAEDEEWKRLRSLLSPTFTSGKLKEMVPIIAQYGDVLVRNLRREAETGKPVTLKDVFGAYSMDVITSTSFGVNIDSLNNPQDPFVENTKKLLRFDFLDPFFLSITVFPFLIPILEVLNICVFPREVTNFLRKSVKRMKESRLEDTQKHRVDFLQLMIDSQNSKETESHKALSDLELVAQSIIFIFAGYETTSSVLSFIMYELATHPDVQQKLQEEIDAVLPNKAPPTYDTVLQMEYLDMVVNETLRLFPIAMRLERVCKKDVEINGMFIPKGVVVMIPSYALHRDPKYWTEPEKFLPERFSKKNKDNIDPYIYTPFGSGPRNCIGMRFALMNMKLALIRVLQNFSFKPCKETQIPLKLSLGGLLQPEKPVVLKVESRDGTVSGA
Sequence of CYP3A4 (P08684 whole entry): as above
Sequence of CYP2C19 (P33261 whole entry): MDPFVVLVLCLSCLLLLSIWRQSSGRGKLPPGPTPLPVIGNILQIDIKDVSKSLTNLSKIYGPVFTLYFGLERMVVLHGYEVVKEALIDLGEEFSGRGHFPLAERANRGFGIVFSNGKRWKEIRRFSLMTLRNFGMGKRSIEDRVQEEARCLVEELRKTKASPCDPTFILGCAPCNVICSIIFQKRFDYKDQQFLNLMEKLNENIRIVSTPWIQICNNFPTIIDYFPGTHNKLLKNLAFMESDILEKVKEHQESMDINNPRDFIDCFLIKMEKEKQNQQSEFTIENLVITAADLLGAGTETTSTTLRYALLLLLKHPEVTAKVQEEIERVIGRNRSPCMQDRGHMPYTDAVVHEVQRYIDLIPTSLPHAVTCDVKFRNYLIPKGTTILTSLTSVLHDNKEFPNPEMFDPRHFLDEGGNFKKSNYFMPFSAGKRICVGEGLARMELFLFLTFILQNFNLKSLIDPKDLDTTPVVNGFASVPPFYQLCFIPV
Sequence of Cytochrome P450 2C19 (P33261 whole entry): as above
Sequence of Cytochrome P450 2C9 (P11712 whole entry): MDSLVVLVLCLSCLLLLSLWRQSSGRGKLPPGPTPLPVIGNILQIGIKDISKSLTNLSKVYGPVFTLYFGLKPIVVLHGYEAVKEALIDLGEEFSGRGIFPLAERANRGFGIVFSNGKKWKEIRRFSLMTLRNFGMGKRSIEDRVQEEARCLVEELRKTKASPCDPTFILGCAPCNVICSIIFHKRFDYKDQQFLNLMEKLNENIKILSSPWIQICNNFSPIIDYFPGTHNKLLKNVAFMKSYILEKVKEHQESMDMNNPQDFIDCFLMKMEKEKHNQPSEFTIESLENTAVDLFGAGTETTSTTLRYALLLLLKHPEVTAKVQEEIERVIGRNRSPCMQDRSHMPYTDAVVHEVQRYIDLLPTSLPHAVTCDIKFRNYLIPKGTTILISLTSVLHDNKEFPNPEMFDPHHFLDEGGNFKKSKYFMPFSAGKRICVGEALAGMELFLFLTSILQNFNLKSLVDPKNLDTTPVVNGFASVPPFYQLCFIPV
Sequence of CYP2C9 (P11712 whole entry, canonical isoform): as the sequence (P11712 whole entry) above

Structure (SMILES) | inhibition at 10 µM (CYP2C9) [%] | inhibition at 10 µM (CYP3A4) [%] | inhibition at 10 µM (CYP1B1) [%] | IC50 (Cytochrome P450 1A2) [µM] | Ki (Cytochrome P450 1A2) [µM] | inhibition at 10 µM (CYP2C19) [%] | inhibition at 10 µM (CYP1A2) [%] | IC50 (Cytochrome P450 1A1) [µM] | Ki (Cytochrome P450 1A1) [µM] | IC50 (Cytochrome P450 3A4) [µM] | IC50 (Cytochrome P450 1B1) [µM] | IC50 (Cytochrome P450 2C9) [µM] | IC50 (Cytochrome P450 2D6) [µM] | IC50 (Cytochrome P450 2C19) [µM] | inhibition at 10 µM (CYP2D6) [%] | inhibition at 10 µM (CYP1A1 [1]) [%] | inhibition at 1 h, 10 µM (CYP1A1 [2]) [%]
Nc1nccc(-c2c[nH]c3ccc(Br)cc23)n1 [MERIDIANIN C] | 3 | 10 | 7 | 8.72 | 8.78 | 2 | 55 | 9.23 | 9.48 | > 10 | 0.213 | > 10 | > 10 | > 10 | 5 | 50 to 52 | 41
COc1ccc(-c2cc(=O)c3c(O)c(OC)c(OC)cc3o2)cc1OC | 7 | 9 | 70 | 0.9 | 0.78 | 5 | 90 | 1.38 | 1.42 | > 10 | 2.5 | > 10 | > 10 | > 10 | 13 | 80 | 96
O=C1C=CC(=O)c2c(O)ccc(O)c21 [NAPHTHAZALIN] | 5 | 15 | 8 | 2.16 | 2.22 | 4 | 82 | 3.82 | 3.66 | > 10 | > 10 | > 10 | > 10 | > 10 | 5 | 79 to 99 | 78
COc1c(C(=O)CC(=O)c2ccccc2)ccc2occc12 | 0 | 9 | 12 | 3.16 | 3.86 | 3 | 8 | 2.23 | 1.96 | > 10 | 6.04 | > 10 | > 10 | > 10 | 14 | 85 to 87 | 85
COc1c2ccoc2c(OCC=C(C)C)c2oc(=O)ccc12 [PHELLOPTERIN] | 3 | 12 | 98 | 0.42 | 0.38 | 5 | 96 | 0.58 | 0.62 | > 10 | 0.22 | > 10 | > 10 | > 10 | 20 | 87 to 97 | 90
